Laboratory results as given in ChEMBL document CHEMBL3259739, “Synthesis and structure-activity relationship of trisubstituted thiazoles as Cdc7 kinase inhibitors” (Eur J Med Chem, 2014).

Experiments:
[1] = biological target: T1, Myotonin-protein kinase (Homo sapiens) (UniProt Q09013); assay: Inhibition of DMPK (unknown origin) at 1 uM relative to control; values are per cent of control
T1 sequence (whole entry): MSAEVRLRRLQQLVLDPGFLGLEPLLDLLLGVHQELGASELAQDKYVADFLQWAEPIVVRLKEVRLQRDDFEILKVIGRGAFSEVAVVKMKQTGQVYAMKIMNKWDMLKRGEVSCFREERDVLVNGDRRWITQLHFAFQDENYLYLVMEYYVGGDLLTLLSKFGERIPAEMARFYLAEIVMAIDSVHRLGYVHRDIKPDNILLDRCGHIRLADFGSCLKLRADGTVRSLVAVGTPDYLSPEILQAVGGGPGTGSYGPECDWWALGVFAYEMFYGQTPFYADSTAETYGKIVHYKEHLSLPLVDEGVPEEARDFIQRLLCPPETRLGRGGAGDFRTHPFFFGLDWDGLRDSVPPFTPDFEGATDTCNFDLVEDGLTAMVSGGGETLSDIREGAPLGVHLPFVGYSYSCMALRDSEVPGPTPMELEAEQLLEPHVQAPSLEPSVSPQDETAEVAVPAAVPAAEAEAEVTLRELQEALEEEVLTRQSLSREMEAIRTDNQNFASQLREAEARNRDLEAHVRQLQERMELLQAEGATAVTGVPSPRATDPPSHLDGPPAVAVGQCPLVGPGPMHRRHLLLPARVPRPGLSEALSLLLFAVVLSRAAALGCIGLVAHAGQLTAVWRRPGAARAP

[2] = biological target: Tyrosine-protein kinase ABL1 (Homo sapiens) (UniProt P00519); assay: Inhibition of nonphosphorylated ABL1 (unknown origin) at 1 uM relative to control; values are per cent of control
[3] = biological target: Cyclin-dependent kinase 4/cyclin D1 (Homo sapiens) (UniProt P11802+P24385); assay: Inhibition of CDK4-cyclinD1 (unknown origin) at 1 uM relative to control; values are per cent of control
[4] = biological target: T2, Interleukin-1 receptor-associated kinase 4 (Homo sapiens) (UniProt Q9NWZ3); assay: Inhibition of IRAK4 (unknown origin) at 1 uM relative to control; values are per cent of control
T2 sequence (whole entry): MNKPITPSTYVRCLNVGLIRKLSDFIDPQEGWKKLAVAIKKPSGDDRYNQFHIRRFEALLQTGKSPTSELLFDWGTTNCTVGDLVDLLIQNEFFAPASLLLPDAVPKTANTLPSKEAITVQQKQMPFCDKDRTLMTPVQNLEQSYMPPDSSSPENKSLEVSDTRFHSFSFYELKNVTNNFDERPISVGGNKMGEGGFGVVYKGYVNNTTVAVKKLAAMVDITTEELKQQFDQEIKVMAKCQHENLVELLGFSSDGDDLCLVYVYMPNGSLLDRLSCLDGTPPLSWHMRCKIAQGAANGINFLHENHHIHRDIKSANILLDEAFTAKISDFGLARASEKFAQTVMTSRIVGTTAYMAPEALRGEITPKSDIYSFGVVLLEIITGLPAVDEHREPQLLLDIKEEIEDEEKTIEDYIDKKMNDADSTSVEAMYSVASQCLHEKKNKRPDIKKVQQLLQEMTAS

[5] = biological target: T3, Serine/threonine-protein kinase D2 (Homo sapiens) (UniProt Q9BZL6); assay: Inhibition of PRKD2 (unknown origin) at 1 uM relative to control; conditions: values are per cent of control
T3 sequence (whole entry): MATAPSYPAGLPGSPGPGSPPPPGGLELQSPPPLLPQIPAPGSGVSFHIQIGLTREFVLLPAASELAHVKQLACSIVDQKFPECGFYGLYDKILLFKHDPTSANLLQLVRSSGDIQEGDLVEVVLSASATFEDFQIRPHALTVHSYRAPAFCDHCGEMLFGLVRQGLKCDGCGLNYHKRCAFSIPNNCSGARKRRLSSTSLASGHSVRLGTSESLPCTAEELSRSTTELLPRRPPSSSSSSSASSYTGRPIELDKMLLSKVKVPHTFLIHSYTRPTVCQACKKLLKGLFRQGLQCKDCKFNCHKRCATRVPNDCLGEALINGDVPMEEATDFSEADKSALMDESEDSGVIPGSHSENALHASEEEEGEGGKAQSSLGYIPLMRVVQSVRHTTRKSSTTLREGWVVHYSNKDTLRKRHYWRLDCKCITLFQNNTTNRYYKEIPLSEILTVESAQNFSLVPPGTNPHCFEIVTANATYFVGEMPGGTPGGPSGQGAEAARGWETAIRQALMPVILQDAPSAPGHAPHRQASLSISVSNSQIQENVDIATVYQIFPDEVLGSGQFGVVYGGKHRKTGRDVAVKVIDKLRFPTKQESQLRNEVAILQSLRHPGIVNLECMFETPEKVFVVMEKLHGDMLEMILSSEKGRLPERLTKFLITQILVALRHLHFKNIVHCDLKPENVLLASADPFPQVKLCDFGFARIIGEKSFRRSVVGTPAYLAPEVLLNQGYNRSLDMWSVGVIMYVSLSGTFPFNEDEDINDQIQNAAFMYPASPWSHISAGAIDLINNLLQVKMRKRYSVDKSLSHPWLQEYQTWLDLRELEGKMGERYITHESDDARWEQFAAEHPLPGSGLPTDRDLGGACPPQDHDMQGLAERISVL
Outline: (§1)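 KinomeSCAN competitive binding panel of 100 kinases; compounds tested at 1 µM in duplicate; read-out is percent […] control.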

[6] = biological target: Ribosomal protein S6 kinase beta-1 (Homo sapiens) (UniProt P23443); assay: Inhibition of S6K1 (unknown origin) at 1 uM relative to control; conditions: values are per cent of control
Outline: as §1

[7] = Intrinsic clearance in rat liver microsomes at 1 uM after 30 mins by reverse phase HPLC analysis in presence of NADPH; type: ADME; conditions: read-out: CLH
Outline: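 Reactions were stopped with MeCN after 0 or 30 min. Samples were analysed by reverse-phase HPLC–tandem MS to give intrinsic clearance (µl/min/mg).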

[8] = biological target: T4, Dual specificity mitogen-activated protein kinase kinase 3 (Homo sapiens) (UniProt P46734); assay: Inhibition of MEK3 (unknown origin) at 1 uM relative to control; values are per cent of control
T4 sequence (whole entry): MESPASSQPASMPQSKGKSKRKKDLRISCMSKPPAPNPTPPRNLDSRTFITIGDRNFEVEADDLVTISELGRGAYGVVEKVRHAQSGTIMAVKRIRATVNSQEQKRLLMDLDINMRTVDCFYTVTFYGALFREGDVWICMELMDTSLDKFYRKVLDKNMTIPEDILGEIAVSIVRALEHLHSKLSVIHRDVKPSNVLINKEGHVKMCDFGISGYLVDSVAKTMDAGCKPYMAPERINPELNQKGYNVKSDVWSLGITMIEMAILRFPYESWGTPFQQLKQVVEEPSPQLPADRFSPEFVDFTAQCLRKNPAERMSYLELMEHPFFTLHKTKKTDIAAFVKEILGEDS

Tyrosine-protein kinase ABL1 (Homo sapiens), sequence (P00519 whole entry): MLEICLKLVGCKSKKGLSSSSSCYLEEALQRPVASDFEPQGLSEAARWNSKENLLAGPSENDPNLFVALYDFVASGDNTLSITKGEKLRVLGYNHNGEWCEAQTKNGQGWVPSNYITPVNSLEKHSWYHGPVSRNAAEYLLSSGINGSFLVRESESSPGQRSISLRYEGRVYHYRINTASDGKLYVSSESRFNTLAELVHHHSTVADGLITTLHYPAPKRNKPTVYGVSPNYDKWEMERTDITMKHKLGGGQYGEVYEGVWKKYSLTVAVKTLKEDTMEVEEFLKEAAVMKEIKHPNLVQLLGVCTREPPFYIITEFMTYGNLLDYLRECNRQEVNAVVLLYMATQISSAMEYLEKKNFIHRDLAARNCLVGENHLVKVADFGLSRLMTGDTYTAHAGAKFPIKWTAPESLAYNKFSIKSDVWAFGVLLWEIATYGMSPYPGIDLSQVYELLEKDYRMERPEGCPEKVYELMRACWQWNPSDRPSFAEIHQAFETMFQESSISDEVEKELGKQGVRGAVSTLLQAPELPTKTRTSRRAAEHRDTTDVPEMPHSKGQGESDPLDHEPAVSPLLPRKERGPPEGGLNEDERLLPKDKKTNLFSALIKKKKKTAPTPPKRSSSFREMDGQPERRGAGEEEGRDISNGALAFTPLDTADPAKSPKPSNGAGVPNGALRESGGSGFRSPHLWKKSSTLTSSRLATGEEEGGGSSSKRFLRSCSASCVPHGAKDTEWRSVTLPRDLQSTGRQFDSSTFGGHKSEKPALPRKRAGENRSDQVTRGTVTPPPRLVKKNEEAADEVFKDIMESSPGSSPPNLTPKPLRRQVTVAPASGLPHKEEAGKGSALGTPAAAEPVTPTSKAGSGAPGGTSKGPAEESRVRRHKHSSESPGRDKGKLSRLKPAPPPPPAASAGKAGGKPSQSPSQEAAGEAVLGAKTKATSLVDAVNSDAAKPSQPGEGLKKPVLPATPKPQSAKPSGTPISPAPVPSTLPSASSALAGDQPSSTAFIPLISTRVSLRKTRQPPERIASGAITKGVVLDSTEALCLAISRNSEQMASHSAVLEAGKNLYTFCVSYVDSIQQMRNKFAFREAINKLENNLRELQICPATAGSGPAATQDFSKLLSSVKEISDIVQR
Ribosomal protein S6 kinase beta-1 (Homo sapiens), sequence (P23443 whole entry, looked up): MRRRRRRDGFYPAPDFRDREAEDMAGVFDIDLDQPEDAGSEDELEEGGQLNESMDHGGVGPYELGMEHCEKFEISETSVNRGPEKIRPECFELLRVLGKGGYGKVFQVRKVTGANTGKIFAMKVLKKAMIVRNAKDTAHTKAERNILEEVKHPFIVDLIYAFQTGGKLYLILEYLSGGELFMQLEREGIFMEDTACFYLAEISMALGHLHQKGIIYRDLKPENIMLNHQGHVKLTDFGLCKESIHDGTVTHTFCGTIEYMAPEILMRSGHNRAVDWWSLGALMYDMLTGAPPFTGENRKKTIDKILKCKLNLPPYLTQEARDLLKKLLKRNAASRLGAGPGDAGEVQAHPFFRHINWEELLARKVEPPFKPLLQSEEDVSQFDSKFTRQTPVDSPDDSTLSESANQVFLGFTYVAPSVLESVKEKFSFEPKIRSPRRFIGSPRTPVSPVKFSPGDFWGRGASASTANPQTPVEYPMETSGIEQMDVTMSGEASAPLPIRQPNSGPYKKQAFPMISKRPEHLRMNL

residual activity [1] [%] | residual activity [2] [%] | residual activity [3] [%] | residual activity [4] [%] | residual binding, % of control [5] [%] | residual binding, % of control [6] [%] | microsomal CLint at 1 µM [7] [µL/min/mg] | residual activity [8] [%] | SMILES
88 | 87 | 100 | 100 | 99 | 83 | < 14 | 100 | CCOC(=O)c1sc(-c2ccncc2)nc1O
50 | 100 | 98 | 100 | 77 | 42 | 99 | 35 | COc1ccc(-c2nc(-c3ccnc(N)n3)sc2C(N)=O)c(Cl)c1

SMILES | residual activity [1] [%] | residual activity [2] [%] | residual activity [3] [%] | residual activity [4] [%] | residual binding, % of control [5] [%] | residual binding, % of control [6] [%] | microsomal CLint at 1 µM [7] [µL/min/mg] | residual activity [8] [%]
NC(=O)c1sc(-c2ccnc(N)n2)nc1-c1ccc(Cl)cc1Cl | 100 | 100 | 100 | 91 | 92 | 75 | 22 | 25
